Test results: ChEMBL document CHEMBL4811219 (Eur J Med Chem, 2021)

What was measured:
Type in all cases: ADME, organism-based
Conditions in all cases: in vivo
[1] = Cmax in CD-1 mouse at 10 mg/kg, ip upto 7 hrs by LC-MS/MS analysis; design: route intraperitoneal, dose 10 mg/kg, time <=7
In short: (§1)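 Female CD-1 mice, single dose of 10 mg/kg i.p. or 20 mg/kg p.o., in 20% DMSO/50% PEG-400/30% PBS. Blood was sampled at 0.5, 2, 4 and 7 h and plasma assayed by LC-MS/MS (ESI positive MRM). Parameters are noncompartmental, mean of N=3.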

[2] = Observed AUC (0-7 hrs) in CD-1 mouse at 10 mg/kg, ip by LC-MS/MS analysis; design: time < 7 hr, route intraperitoneal, dose 10 mg/kg
[3] = Cmax in CD-1 mouse at 20 mg/kg, po upto 7 hrs by LC-MS/MS analysis; design: route oral, dose 20 mg/kg, time <=7; in short: as §1
[4] = Observed AUC (0-7 hrs) in CD-1 mouse at 20 mg/kg, po by LC-MS/MS analysis; design: time < 7 hr, route oral, dose 20 mg/kg

| Cmax [1] [µM] | AUC [2] [µM·h] | Cmax [3] [µM] | AUC [4] [µM·h] | SMILES |
| --- | --- | --- | --- | --- |
| 7.9 | 19.5 |  |  | CC(Sc1nc2nn(C3COC3)cc2c(=O)n1-c1ccccc1)c1ccccc1 (stereo not drawn) |
| 7 | 23 | 7 | 23.3 | CC(Sc1nc2nn(C3(C)COC3)cc2c(=O)n1-c1ccccc1)c1ccccc1 (stereo not drawn) |
| 0.3 | 0.7 |  |  | C[C@@H](Sc1nc2c(cnn2C)c(=O)n1-c1ccccc1)c1ccccc1 |
| 2.3 | 4.9 | 0.8 | 3.9 | CC(Sc1nc2c(cnn2C)c(=O)n1-c1ccccc1)c1ccccc1 (stereo not drawn) |
| 3.3 |  | 3.9 |  | CC(Sc1nc2nn(C3COC3)cc2c(=O)n1-c1ccccc1)c1ccccn1 (stereo not drawn) |
| 3.9 | 7.9 | 7.3 | 17.4 | CC(Sc1nc2c(cnn2C)c(=O)n1-c1ccccc1)c1ccccn1 (stereo not drawn) |
